Experimental findings from ChEMBL document CHEMBL3108770, “Discovery and biological evaluation of novel 1,4-benzoquinone and related resorcinol derivatives that inhibit 5-lipoxygenase” (Eur J Med Chem, 2013) are described below.

Assay [1] addresses T1, Polyunsaturated fatty acid lipoxygenase ALOX15 (Homo sapiens, UniProt P16050).
T1 sequence (P16050 whole entry): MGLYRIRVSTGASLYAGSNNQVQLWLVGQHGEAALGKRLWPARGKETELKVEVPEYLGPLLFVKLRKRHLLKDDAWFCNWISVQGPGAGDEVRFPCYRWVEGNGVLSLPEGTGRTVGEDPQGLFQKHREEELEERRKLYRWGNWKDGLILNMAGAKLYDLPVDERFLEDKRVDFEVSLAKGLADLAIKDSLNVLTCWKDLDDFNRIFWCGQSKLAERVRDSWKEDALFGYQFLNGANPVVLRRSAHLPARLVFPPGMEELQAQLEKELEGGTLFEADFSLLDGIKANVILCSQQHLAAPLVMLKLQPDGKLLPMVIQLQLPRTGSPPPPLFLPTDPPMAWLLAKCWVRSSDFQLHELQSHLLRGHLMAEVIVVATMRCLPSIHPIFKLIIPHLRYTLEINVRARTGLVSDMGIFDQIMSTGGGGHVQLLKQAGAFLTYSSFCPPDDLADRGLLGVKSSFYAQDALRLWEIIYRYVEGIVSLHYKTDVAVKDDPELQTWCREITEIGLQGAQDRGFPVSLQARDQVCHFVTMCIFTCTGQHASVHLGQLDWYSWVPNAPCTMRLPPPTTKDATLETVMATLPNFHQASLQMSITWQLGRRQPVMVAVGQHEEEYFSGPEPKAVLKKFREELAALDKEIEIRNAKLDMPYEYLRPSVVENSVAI
The assay can be described thus: Inhibition of 15-LO in human PMNL using arachidonic acid as substrate preincubated for 15 mins. A digest of the protocol:
(§1)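 PMNL were isolated from buffy coats by dextran sedimentation, Nycoprep centrifugation and hypotonic lysis of erythrocytes, then resuspended in PBS pH 7.4 with 1 mg/mL glucose and 1 mM CaCl₂. Cells were pre-incubated with compound for 15 min at 37 °C, then stimulated with A23187 plus AA for 10 min at 37 °C. 15-LO comes from eosinophils and 12-LO from adhering platelets in the preparation. After methanol/HCl stop and PGB₁ addition, metabolites were extracted and quantified by HPLC. Mean ± S.E.M., n = 3–4.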

The target of assay [2] is T2, Polyunsaturated fatty acid 5-lipoxygenase (Homo sapiens) (UniProt P09917).
T2 sequence (whole entry): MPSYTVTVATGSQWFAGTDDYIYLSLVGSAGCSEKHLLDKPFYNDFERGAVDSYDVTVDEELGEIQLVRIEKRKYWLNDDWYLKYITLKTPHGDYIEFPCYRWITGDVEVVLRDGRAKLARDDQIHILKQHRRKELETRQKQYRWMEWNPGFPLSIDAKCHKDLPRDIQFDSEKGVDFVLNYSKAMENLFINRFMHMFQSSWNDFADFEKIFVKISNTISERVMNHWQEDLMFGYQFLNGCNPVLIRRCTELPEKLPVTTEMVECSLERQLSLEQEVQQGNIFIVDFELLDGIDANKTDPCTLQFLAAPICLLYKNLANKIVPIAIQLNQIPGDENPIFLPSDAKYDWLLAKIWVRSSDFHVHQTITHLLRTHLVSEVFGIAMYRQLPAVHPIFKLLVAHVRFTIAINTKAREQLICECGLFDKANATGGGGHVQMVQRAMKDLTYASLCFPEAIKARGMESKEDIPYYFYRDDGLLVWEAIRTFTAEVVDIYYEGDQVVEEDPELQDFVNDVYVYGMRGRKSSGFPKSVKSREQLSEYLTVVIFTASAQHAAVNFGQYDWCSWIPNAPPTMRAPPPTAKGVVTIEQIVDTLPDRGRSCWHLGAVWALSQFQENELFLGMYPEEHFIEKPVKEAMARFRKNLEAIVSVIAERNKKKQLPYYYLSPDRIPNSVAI
The assay can be described thus: Inhibition of human recombinant 5-LO expressed in Escherichia coli BL21 using arachidonic acid as substrate assessed as residual activity at 10 uM after 10 mins.

Assay [3] has as its target T3, Polyunsaturated fatty acid 5-lipoxygenase (Homo sapiens, UniProt P09917).
T3 sequence (P09917 whole entry): T2 sequence (whole entry)
The assay can be described thus: Inhibition of human recombinant 5-LO expressed in Escherichia coli BL21 using arachidonic acid as substrate after 10 mins. A digest of the protocol: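 Purified 5-LO was diluted in PBS/EDTA and pre-incubated with compound for 5–10 min at 4 °C, then pre-warmed for 30 s at 37 °C. The reaction was started with 2 mM CaCl₂ plus AA, run 10 min at 37 °C and stopped with ice-cold methanol. Products were analysed by HPLC.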

For assay [4], the target named is T4, Polyunsaturated fatty acid lipoxygenase ALOX12 (Homo sapiens) (UniProt P18054).
T4 sequence (whole entry): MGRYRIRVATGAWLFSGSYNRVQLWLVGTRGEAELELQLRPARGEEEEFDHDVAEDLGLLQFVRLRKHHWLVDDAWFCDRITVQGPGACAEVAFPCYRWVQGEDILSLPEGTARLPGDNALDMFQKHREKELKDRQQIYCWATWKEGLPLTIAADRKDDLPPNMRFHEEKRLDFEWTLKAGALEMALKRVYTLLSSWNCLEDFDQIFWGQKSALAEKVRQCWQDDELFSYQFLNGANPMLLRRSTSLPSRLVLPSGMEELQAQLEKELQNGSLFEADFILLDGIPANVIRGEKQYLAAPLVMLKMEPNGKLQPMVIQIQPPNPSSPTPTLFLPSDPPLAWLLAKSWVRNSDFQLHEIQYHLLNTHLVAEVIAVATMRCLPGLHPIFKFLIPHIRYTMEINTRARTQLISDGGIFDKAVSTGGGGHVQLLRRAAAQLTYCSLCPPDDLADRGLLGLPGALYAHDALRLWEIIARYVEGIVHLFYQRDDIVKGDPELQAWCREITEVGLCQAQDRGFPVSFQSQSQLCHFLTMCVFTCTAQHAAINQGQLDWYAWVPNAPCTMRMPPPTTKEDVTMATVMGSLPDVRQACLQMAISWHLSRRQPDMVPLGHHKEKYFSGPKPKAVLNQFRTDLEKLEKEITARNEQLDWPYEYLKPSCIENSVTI
The assay can be described thus: Inhibition of 12-LO in human PMNL using arachidonic acid as substrate assessed as residual activity at 10 uM preincubated for 15 mins. A digest of the protocol:
as §1

The target in assay [5] is T5, Polyunsaturated fatty acid lipoxygenase ALOX15 (Homo sapiens) (UniProt P16050).
T5 sequence (whole entry): T1 sequence (P16050 whole entry)
Kind of assay: Inhibition of 15-LO in human PMNL using arachidonic acid as substrate assessed as residual activity at 10 uM preincubated for 15 mins. The method in brief: as §1

In assay [6] the target is T3, Polyunsaturated fatty acid 5-lipoxygenase. Kind of assay: Inhibition of 5-LO in human PMNL using arachidonic acid as substrate preincubated for 15 mins. The method in brief:
as §1

The target of assay [7] is T2, Polyunsaturated fatty acid 5-lipoxygenase (Homo sapiens). The assay can be described thus: Inhibition of 5-LO in human PMNL using arachidonic acid as substrate assessed as residual activity at 10 uM preincubated for 15 mins. The method in brief:
as §1

Assay [8] has as its target T6, Polyunsaturated fatty acid lipoxygenase ALOX12 (Homo sapiens, UniProt P18054).
T6 sequence (P18054 whole entry): T4 sequence (whole entry)
The assay can be described thus: Inhibition of 12-LO in human PMNL using arachidonic acid preincubated for 15 mins. The method in brief: as §1

As usually defined, the pIC50 is the IC50 on a negative log10 scale, so that one unit is a factor of ten.

pIC50: −log10 of the molar value.

With `Oc1ccc(Cc2ccc3ccccc3c2)c(O)c1`, the negative-log IC50 (pIC50) is below 5.00 in assay [1], 5.13 in assay [3], 5.64 in assay [6] and below 5.00 in assay [8]. Besides, the Activity in assay [2] turned out to be 37.2%; in assay [4], 79.2%; in assay [5] it was 191%; in assay [7], 8.9%.
With `CCCCCCC1=CC(=O)C(O)=CC1=O`, the pIC50 in assay [1] was below 5.00; in assay [3], 5.85; in assay [6] it was 5.52; in assay [8], below 5.00. Moreover, the Activity was 14.2% in assay [2], 89.8% in assay [4], 185% in assay [5] and 15.9% in assay [7].
For the compound `O=C(Cc1ccc2ccccc2c1)c1ccc(O)cc1O`, the pIC50 in assay [1] was below 5.00; in assay [3] it was below 5.00; in assay [6], 5.17; in assay [8], below 5.00. Also, the Activity in assay [2] is 57.4%; in assay [4] it was 96%; in assay [5], 108%; in assay [7] it was 42.4%.
`Oc1ccc(-c2csc3ccccc23)c(O)c1`: the Activity amounted to 100% in assay [2], 115% in assay [4], 115% in assay [5] and 92.8% in assay [7]. Moreover, the pIC50 in assay [3] and in assay [6] was below 5.00 throughout.
Turning to `O=C1C=C(c2cccc3c2oc2ccccc23)C(=O)C=C1O`, the Activity in assay [2] came out at 30.8%; in assay [4] it was 46.2%; in assay [5], 79.8%; in assay [7], 74.1%. Also, the pIC50 is 6.10 in assay [3] and below 5.00 in assay [6].
On to `CCCCCCc1ccc(O)cc1O` [HEXYLRESORCINOL], for which the pIC50 is below 5.00 in assay [1], 5.34 in assay [3], 5.55 in assay [6] and below 5.00 in assay [8]. The Activity in assay [2] was 25.6%; in assay [4], 69.3%; in assay [5] it was 110%; in assay [7], 18.6%.
Consider `COC1=CC(=O)C(O)=C(Cc2ccc3ccccc3c2)C1=O`, for which the Activity came out at 92.3% in assay [2], 76.4% in assay [4], 89.5% in assay [5] and 56.1% in assay [7]. For the same compound, the pIC50 in assay [3] and in assay [6] was below 5.00 each time.
On to `O=C1C=C(Cc2ccccc2)C(=O)C=C1O`, for which the Activity in assay [2] stood at 74.3%; in assay [4], 95.4%; in assay [5], 132%; in assay [7], 93.3%. For the same compound, the pIC50 in assay [3] and in assay [6] was below 5.00 throughout.
As to `O=C1C=C(Cc2ccc3cc(C(=O)O)ccc3c2)C(=O)C=C1O`, the Activity stood at 45.2% in assay [2], 81.1% in assay [4], 80.9% in assay [5] and 74% in assay [7]. Also, the pIC50 in assay [3] is 5.05; in assay [6] it was below 5.00.
On to `O=C1C=C(c2cccc([N+](=O)[O-])c2)C(=O)C=C1O`, for which the Activity in assay [2] is 8%; in assay [4], 60.9%; in assay [5] it was 116%; in assay [7], 61.3%. Also, the pIC50 is 5.34 in assay [3] and below 5.00 in assay [6].
For `COC1=CC(=O)C(O)=C(Cc2ccccc2)C1=O`, the Activity in assay [2] worked out at 110%; in assay [4], 84%; in assay [5] it was 96.4%; in assay [7], 103%. For the same compound, the pIC50 in assay [3] and in assay [6] was below 5.00 each time.
With `Oc1ccc(-c2cccc3c2Sc2ccccc2S3)c(O)c1`, the pIC50 is below 5.00 in assay [1], 5.49 in assay [3], 5.68 in assay [6] and below 5.00 in assay [8]. The Activity came out at 15.4% in assay [2], 91.4% in assay [4], 58.3% in assay [5] and 10.5% in assay [7].
Turning to `Oc1ccc(Cc2ccccc2)c(O)c1`, the Activity in assay [2] stood at 47.6%; in assay [4], 77%; in assay [5] it was 116%; in assay [7], 60%. The pIC50 in assay [3] is 5.03; in assay [6] it was below 5.00.
On to `COC1=CC(=O)C(Oc2ccc3ccccc3c2)=CC1=O`, for which the Activity in assay [2] came to 7.1%; in assay [4], 73.1%; in assay [5], 47.9%; in assay [7], 21.2%. In addition, the values for the pIC50 in assay [3] and in assay [6] were 6.55 and 5.17, respectively.
`Oc1ccc(-c2cccc3c2oc2ccccc23)c(O)c1`: the Activity in assay [2] was determined as 30.7%; in assay [4] it was 93.3%; in assay [5] it was 182%; in assay [7], 84.1%. The pIC50 is 5.20 in assay [3] and below 5.00 in assay [6].
`O=C1C=C(O)C(=O)C(CC2CCCCC2)=C1O`: the Activity in assay [2] amounted to 95.2%; in assay [4], 85.2%; in assay [5], 87.3%; in assay [7], 90.4%. Besides, the pIC50 in assay [3] and in assay [6] was below 5.00 in each case.
For `O=[N+]([O-])c1cccc(-c2ccc(O)cc2O)c1`, the Activity in assay [2] amounted to 84.3%; in assay [4], 90.1%; in assay [5], 108%; in assay [7], 64.1%. Also, the pIC50 in assay [3] and in assay [6] was below 5.00 in each case.
Turning to `O=C1C=C(O)C(=O)C(CC2CCC3CCCCC3C2)=C1O` (stereo not drawn), the pIC50 in assay [1] is below 5.00; in assay [3] it was 4.96; in assay [6], 6.24; in assay [8], below 5.00. The Activity in assay [2] stood at 51%; in assay [4], 60.9%; in assay [5], 87.9%; in assay [7], 5.4%.
In the case of `Oc1ccc(-c2ccccc2)c(O)c1`, the negative logarithm of the IC50 (pIC50) in assay [1] is below 5.00; in assay [3], 5.55; in assay [6], 5.38; in assay [8], below 5.00. The Activity in assay [2] stood at 9.4%; in assay [4], 72.3%; in assay [5] it was 106%; in assay [7], 22.7%.
